In ChEMBL document CHEMBL1921799, “Computationally-guided optimization of a docking hit to yield catechol diethers as potent anti-HIV agents” (J Med Chem, 2011):

Key:
[1] = test system: Human immunodeficiency virus 1; test: Antiviral activity against Human immunodeficiency virus 1 3B infected in human MT2 cells assessed as protection against viral infection by MTT assay; assay type: functional, organism-based
Method in brief: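 HIV-1 (IIIB or variant strains) infected into MT-2 human T-cells. The MTT colorimetric read-out measured cell viability. […] Antiviral curves used triplicate samples at each concentration, and a cytotoxicity (CC50) curve on MT-2 growth was run at the same time.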

MT2 [2] = test: Cytotoxicity against human MT2 cells infected with HIV1 3B by MTT assay; assay type: cell-based
[3] = test system: Human immunodeficiency virus 1; test: Antiviral activity against Human immunodeficiency virus 1 NL4.3 reverse transcriptase K103N and Y181C double mutant infected in human MT2 cells assessed as inhibition of viral infection; assay type: functional, organism-based; conditions: Human immunodeficiency virus 1, NL4.3, MT2
Method in brief: (§1)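 HIV-1 (IIIB or variant strains) infected into MT-2 human T-cells. The MTT colorimetric read-out measured cell viability. Antiviral curves used triplicate samples at each concentration, and a cytotoxicity (CC50) curve on MT-2 growth was run at the same time.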

[4] = test system: Human immunodeficiency virus 1; test: Antiviral activity against Human immunodeficiency virus 1 NL4.3 infected in human MT2 cells assessed as inhibition of viral infection; assay type: functional, organism-based; conditions: Human immunodeficiency virus 1, NL4.3, MT2; method in brief: as §1
[5] = test system: Human immunodeficiency virus 1; test: Antiviral activity against Human immunodeficiency virus 1 NL4.3 reverse transcriptase Y181C mutant infected in human MT2 cells assessed as inhibition of viral infection; assay type: functional, organism-based; conditions: Human immunodeficiency virus 1, NL4.3, MT2; method in brief: as §1
MT2 [6] = test: (§2) Cytotoxicity against human MT2 cells infected with HIV1 NL4.3 by MTT assay; assay type: cell-based; conditions: mt2
[7] = as §2; assay type: cell-based; conditions: MT2 cells infected with HIV1 NL4.3
[8] = test system: Human immunodeficiency virus 1; test: Ratio of EC50 for Human immunodeficiency virus 1 NL4.3 reverse transcriptase Y181C mutant to EC50 for Human immunodeficiency virus 1 NL4.3 expressing wild type reverse transcriptase; assay type: functional
[9] = test system: Human immunodeficiency virus 1; test: Ratio of EC50 for Human immunodeficiency virus 1 NL4.3 reverse transcriptase K103N and Y181C double mutant to EC50 for Human immunodeficiency virus 1 NL4.3 expressing wild type reverse transcriptase; assay type: functional
[10] = test system: Human immunodeficiency virus 1; test: Antiviral activity against Human immunodeficiency virus 1 NL4.3 reverse transcriptase Y181C mutant infected in human MT4 cells assessed as inhibition of viral infection; assay type: functional, organism-based; conditions: Human immunodeficiency virus 1, NL4.3, MT4
[11] = test system: Human immunodeficiency virus 1; test: Antiviral activity against Human immunodeficiency virus 1 NL4.3 reverse transcriptase K103N and Y181C double mutant infected in human MT4 cells assessed as inhibition of viral infection; assay type: functional, organism-based; conditions: Human immunodeficiency virus 1, NL4.3, MT4
[12] = test system: Human immunodeficiency virus 1; test: Antiviral activity against Human immunodeficiency virus 1 NL4.3 infected in human MT4 cells assessed as inhibition of viral infection; assay type: functional, organism-based; conditions: Human immunodeficiency virus 1, NL4.3, MT4
[13] = Cytotoxicity against human MT4 cells infected with HIV1 NL4.3 by MTT assay; assay type: cell-based

| SMILES | EC50 [1] [nM] | CC50 (MT2 [2]) [nM] | EC50 [3] [nM] | EC50 [4] [nM] | EC50 [5] [nM] | CC50 (MT2 [6]) [nM] | further results |
| --- | --- | --- | --- | --- | --- | --- | --- |
| Cc1ccc(OCCn2ccc(=O)[nH]c2=O)c(Cc2ccccc2)c1 | 4800 | 72000 | – | – | – | – | – |
| O=c1ccn(CCOc2cc(Cl)cc(Cl)c2Oc2ccccc2Cl)c(=O)[nH]1 | 830 | 13000 | – | – | – | – | – |
| O=c1ccn(CCOc2ccc(Cl)cc2Cc2ccccc2)c(=O)[nH]1 | 1200 | 23000 | – | – | – | – | – |
| O=c1ccn(CCOc2ccc(Cl)cc2Cc2ccccc2Cl)c(=O)[nH]1 | 620 | 28000 | – | – | – | – | – |
| O=c1ccn(CCOc2ccc(Cl)cc2Cc2cccc(Cl)c2)c(=O)[nH]1 | 1500 | 11000 | – | – | – | – | – |
| O=c1ccn(CCOc2ccc(Cl)cc2Cc2ccc(Cl)cc2Cl)c(=O)[nH]1 | 2900 | 88000 | – | – | – | – | – |
| O=c1ccn(CCOc2ccc(Cl)cc2Cc2cc(Cl)cc(Cl)c2)c(=O)[nH]1 | 1300 | 10000 | – | – | – | – | – |
| O=c1ccn(CCOc2ccc(Cl)cc2Cc2cc(Cl)ccc2Cl)c(=O)[nH]1 | 380 | 15000 | – | – | – | – | – |
| O=c1ccn(CCOc2ccc(Cl)cc2Cc2c(Cl)cccc2Cl)c(=O)[nH]1 | 310 | 49000 | – | – | – | – | – |
| Cc1cn(CCOc2ccc(Cl)cc2Cc2ccccc2)c(=O)[nH]c1=O | 2400 | 22000 | – | – | – | – | – |
| O=c1[nH]c(=O)n(CCOc2ccc(Cl)cc2Cc2ccccc2)cc1F | 2500 | 27000 | – | – | – | – | – |
| O=c1[nH]c(=O)n(CCOc2ccc(Cl)cc2Cc2ccccc2)cc1Cl | 2200 | 21000 | – | – | – | – | – |
| O=c1ccn(CCOc2cc(Cl)ccc2Cc2ccccc2Cl)c(=O)[nH]1 | 410 | 12000 | – | – | – | – | – |
| N#Cc1cc(C#N)cc(Oc2cc(Cl)ccc2OCCn2ccc(=O)[nH]c2=O)c1 | 140 | 80000 | 2200 | 140 | 21000 | 77000 | – |
| N#Cc1cccc(Cl)c1Oc1cc(Cl)ccc1OCCn1ccc(=O)[nH]c1=O | 120 | 50000 | – | – | – | – | – |
| N#Cc1cc(Cl)cc(Oc2cc(Cl)ccc2OCCn2ccc(=O)[nH]c2=O)c1 | 90 | 33000 | 1200 | 90 | 6700 | 32000 | – |
| N#Cc1ccc(Cl)c(Oc2ccc(Cl)cc2OCCn2ccc(=O)[nH]c2=O)c1 | 100 | 60000 | – | – | – | – | – |
| N#Cc1cc(C#N)cc(Oc2ccc(Cl)cc2OCCn2ccc(=O)[nH]c2=O)c1 | 46 | > 100000 | – | – | – | – | – |
| N#Cc1cc(Cl)cc(Oc2ccc(Cl)cc2OCCn2ccc(=O)[nH]c2=O)c1 | 14 | – | 1700 | 14 | 520 | – | CC50 [7]: > 100000 nM |
| N#Cc1cc(Cl)cc(Oc2ccc(Cl)cc2OCCn2cc(F)c(=O)[nH]c2=O)c1 | 13 | 17000 | 1700 | 13 | 620 | 13000 | – |

| SMILES | EC50 [1] [nM] | CC50 (MT2 [2]) [nM] | EC50 [3] [nM] | EC50 [4] [nM] | EC50 [5] [nM] | CC50 (MT2 [6]) [nM] | further results |
| --- | --- | --- | --- | --- | --- | --- | --- |
| N#Cc1cc(Cl)cc(Oc2ccc(Cl)cc2OCCn2cc(Cl)c(=O)[nH]c2=O)c1 | 17 | 31000 | 570 | 17 | 240 | 21000 | Ratio EC50 [8]: 14; Ratio EC50 [9]: 34 |
| N#Cc1cc(Cl)cc(Oc2ccc(C#N)cc2OCCn2ccc(=O)[nH]c2=O)c1 | 6000 | > 100000 | – | – | – | – | – |
| N#Cc1cc(Cl)cc(Oc2ccc(C#N)cc2OCCn2cc(Cl)c(=O)[nH]c2=O)c1 | 5300 | 94000 | – | – | – | – | – |
| N#Cc1ccc(Oc2ccccc2Cl)c(OCCn2ccc(=O)[nH]c2=O)c1 | 270 | > 100000 | – | – | – | – | – |
| N#Cc1ccc(Oc2cc(Cl)ccc2Cl)c(OCCn2ccc(=O)[nH]c2=O)c1 | 43 | 71000 | 2800 | 43 | 920 | 59000 | – |
| N#Cc1ccc(Oc2cc(Cl)cc(Cl)c2)c(OCCn2ccc(=O)[nH]c2=O)c1 | 20 | > 100000 | > 43000 | 20 | 800 | > 61000 | – |
| N#C/C=C/c1cccc(Oc2ccc(C#N)cc2OCCn2ccc(=O)[nH]c2=O)c1 | 15 | > 100000 | 8000 | 15 | 980 | > 90000 | – |
| N#C/C=C/c1cccc(Oc2ccc(Cl)cc2OCCn2ccc(=O)[nH]c2=O)c1 | 5 | 19000 | 1600 | 5 | 370 | 22000 | – |
| N#C/C=C/c1cc(Cl)cc(Oc2ccc(Cl)cc2OCCn2ccc(=O)[nH]c2=O)c1 | 0.055 | 10000 | 220 | 0.055 | 49 | 10000 | – |
| N#C/C=C/c1cc(F)cc(Oc2ccc(Cl)cc2OCCn2ccc(=O)[nH]c2=O)c1 | 3.2 | 48000 | 900 | 3.2 | 150 | 48000 | – |
| N#C/C=C/c1cc(F)cc(Oc2ccc(F)cc2OCCn2ccc(=O)[nH]c2=O)c1 | 0.32 | 45000 | 85 | 0.32 | 16 | 45000 | – |
| CNc1ccc(Oc2cc(Cl)cc(/C=C/C#N)c2)c(OCCn2ccc(=O)[nH]c2=O)c1 | 20 | 30000 | – | 20 | 2800 | 30000 | – |
| N#Cc1cc(F)c(Oc2ccccc2Cl)c(OCCn2ccc(=O)[nH]c2=O)c1 | 160 | > 100000 | – | – | – | – | – |
| COCCOc1cccc(Oc2ccc(C#N)cc2OCCn2ccc(=O)[nH]c2=O)c1 | 540 | > 100000 | – | – | – | – | – |
| N#Cc1ccc(Oc2cccc(OCCCO)c2)c(OCCn2ccc(=O)[nH]c2=O)c1 | 1800 | > 100000 | – | – | – | – | – |
| Cc1cc(C)cc(Oc2c(CSCc3ccco3)c(C)[nH]c(=O)c2I)c1 | – | – | – | 1 | – | – | – |
| O=C1Nc2ccc(Cl)cc2[C@@](C#CC2CC2)(C(F)(F)F)O1 [EFAVIRENZ] | – | – | – | – | – | – | EC50 [10]: 2 nM; EC50 [11]: 37 nM; EC50 [12]: 1.4 nM |
| Cc1cc(C#N)cc(C)c1Oc1nc(Nc2ccc(C#N)cc2)nc(N)c1Br [ETRAVIRINE] | – | – | – | – | – | – | EC50 [10]: 7 nM; EC50 [11]: 4 nM |
| Cc1ccnc2c1NC(=O)c1cccnc1N2C1CC1 [NEVIRAPINE] | – | – | > 100000 | – | > 100000 | – | EC50 [10]: > 10000 nM; EC50 [11]: > 10000 nM; EC50 [12]: 81 nM; CC50 [7]: > 100000 nM |
| Cc1cc(/C=C/C#N)cc(C)c1Nc1ccnc(Nc2ccc(C#N)cc2)n1 [RILPIVIRINE] | – | – | – | – | – | > 1000 | EC50 [11]: 1 nM; EC50 [12]: 0.4 nM; CC50 [13]: 8000 nM |
